In ChEMBL document CHEMBL1139892 (J Nat Prod, 2007):
In brackets after ≈: the same amount, converted by molar mass. Counter-ions that a name gives are not always drawn.

Tests used:
[1] = tested on: Mycobacterium tuberculosis; assay: Antimycobacterial activity against Mycobacterium tuberculosis H37Ra by microplate Alamar Blue assay; format: functional
Method in brief: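 M. tuberculosis H37Ra grown in Middlebrook 7H9 broth; growth read colorimetrically with Alamar Blue in microplates and reported as MIC; isoniazid and kanamycin sulfate included as reference drugs.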

KB = assay: Cytotoxicity against KB cells by colorimetric method; format: cell-based; conditions: Homo sapiens
Method in brief: (§1)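 KB and BC cells were tested by the colorimetric method of Skehan and co-workers, with ellipticine as the reference compound.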

[2] = Cytotoxicity against BC cells by colorimetric method; format: cell-based; conditions: Homo sapiens; method in brief: as §1
Plasmodium falciparum = assay: Antimalarial activity against multidrug-resistant Plasmodium falciparum K1 by micro culture radioisotope technique; format: functional, organism-based
Candida albicans = assay: Antifungal activity against Candida albicans by colorimetric method; format: functional, organism-based
[3] = biological target: Prostaglandin G/H synthase 1 (Homo sapiens, UniProt P23219); assay: Inhibition of COX1 by radioimmunoassay method
[4] = biological target: T1, Prostaglandin G/H synthase 2 (Homo sapiens, UniProt P35354); assay: Inhibition of COX2 by radioimmunoassay method
T1 sequence (P35354 whole entry): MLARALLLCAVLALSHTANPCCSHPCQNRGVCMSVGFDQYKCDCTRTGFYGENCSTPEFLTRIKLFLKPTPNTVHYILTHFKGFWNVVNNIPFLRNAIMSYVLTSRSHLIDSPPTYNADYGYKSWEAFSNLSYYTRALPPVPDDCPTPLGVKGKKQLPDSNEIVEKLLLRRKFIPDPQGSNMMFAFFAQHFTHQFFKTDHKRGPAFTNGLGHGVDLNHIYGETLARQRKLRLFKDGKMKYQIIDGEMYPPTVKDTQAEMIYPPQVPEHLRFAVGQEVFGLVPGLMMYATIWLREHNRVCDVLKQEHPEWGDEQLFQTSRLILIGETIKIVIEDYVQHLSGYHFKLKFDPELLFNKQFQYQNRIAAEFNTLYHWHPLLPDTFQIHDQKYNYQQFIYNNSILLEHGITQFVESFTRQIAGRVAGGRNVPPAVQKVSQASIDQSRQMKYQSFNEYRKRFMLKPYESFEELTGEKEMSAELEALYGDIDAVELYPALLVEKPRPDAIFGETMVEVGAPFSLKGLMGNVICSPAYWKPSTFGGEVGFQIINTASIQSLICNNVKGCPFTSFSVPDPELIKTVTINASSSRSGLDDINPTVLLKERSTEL

Sequence of Prostaglandin G/H synthase 1 (P23219 whole entry): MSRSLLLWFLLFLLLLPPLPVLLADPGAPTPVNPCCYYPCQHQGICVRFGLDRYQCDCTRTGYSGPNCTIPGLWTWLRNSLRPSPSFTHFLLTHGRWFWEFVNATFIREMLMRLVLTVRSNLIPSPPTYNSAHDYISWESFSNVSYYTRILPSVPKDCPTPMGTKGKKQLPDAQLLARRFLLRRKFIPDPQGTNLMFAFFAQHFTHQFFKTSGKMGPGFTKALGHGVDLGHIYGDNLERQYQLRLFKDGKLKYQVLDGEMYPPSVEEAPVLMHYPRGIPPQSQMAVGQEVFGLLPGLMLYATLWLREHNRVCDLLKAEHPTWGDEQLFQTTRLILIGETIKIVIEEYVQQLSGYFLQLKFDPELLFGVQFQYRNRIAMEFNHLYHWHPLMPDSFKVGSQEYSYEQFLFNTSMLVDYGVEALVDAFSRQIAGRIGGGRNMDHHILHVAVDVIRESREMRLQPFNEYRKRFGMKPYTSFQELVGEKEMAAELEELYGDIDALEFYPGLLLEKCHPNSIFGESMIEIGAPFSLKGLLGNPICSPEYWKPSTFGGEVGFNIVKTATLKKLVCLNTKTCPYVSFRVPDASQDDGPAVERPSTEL

| Compound | MIC [1] [µM] | IC50 (KB) [µM] | IC50 [2] [µM] | IC50 (Plasmodium falciparum) [µM] | IC50 (Candida albicans) [µM] | IC50 [3] [µM] | IC50 [4] [µM] |
| --- | --- | --- | --- | --- | --- | --- | --- |
| Cc1c(O)cc2c(c1O)C(=O)C[C@@H](c1ccccc1)O2 | > 741 | > 74 | > 74 | > 74 | > 185 |  |  |
| COc1cc(CCc2ccccc2O)cc(OC)c1 | 194 (≈ 50 µg/mL) | > 77.5 | > 77.5 | > 77.5 | 49.6 |  |  |
| COc1cc(CCc2ccccc2O)c(O)c(OC)c1 | 91.2 (≈ 25 µg/mL) | > 72.9 | > 72.9 | > 72.9 | > 182 |  |  |
| COc1cc(O)cc(CCc2ccccc2)c1 | 219 (≈ 50 µg/mL) | 51.7 | 72.3 | > 87.7 | 68.4 |  |  |
| C[C@@H]1[C@H](O)[C@@H](C)/C=C/C=C/C=C/C=C/C=C/C=C/C=C/[C@H](O[C@@H]2O[C@H](C)[C@@H](O)[C@H](N)[C@@H]2O)C[C@@H]2O[C@](O)(C[C@@H](O)C[C@@H](O)[C@H](O)CC[C@@H](O)C[C@@H](O)CC(=O)O[C@H]1C)C[C@H](O)[C@H]2C(=O)O [AMPHOTERICIN B] |  |  |  |  | 0.04 |  |  |
| C[C@H]1[C@@H](O)O[C@@H]2O[C@@]3(C)CC[C@H]4[C@H](C)CC[C@@H]1[C@@]24OO3 [ARTENIMOL] |  |  |  | 0.0042 |  |  |  |
| COc1cc(O)cc(CCc2ccccc2O)c1 [BATATASIN IV] | 205 (≈ 50 µg/mL) | > 81.8 | > 81.8 | > 81.8 | > 205 | > 40.9 | > 40.9 |
| COc1cc(OC)c(O)c([C@@H]2Cc3ccccc3O2)c1 [BAUHIBENZOFURIN A] | 368 (≈ 100 µg/mL) | > 73.5 | > 73.5 | > 73.5 | 130 |  |  |
| COc1cc(CCc2ccccc2O)cc(O)c1C [BAUHINOL E] | 194 (≈ 50 µg/mL) | > 77.5 | > 77.5 | > 77.5 | > 194 |  |  |
| COc1cc2c(c(O)c1C)Oc1cccc(O)c1CC2 [BAUHINOXEPIN C] | 184 (≈ 50 µg/mL) | 44.8 | 32.3 | > 73.5 | 79.4 |  |  |
| COc1c(C)c(O)cc2c1Oc1cccc(O)c1CC2 [BAUHINOXEPIN D] | 184 (≈ 50 µg/mL) | 41.5 | 45.5 | > 73.5 | > 184 |  |  |
| COc1c(C)c(OC)c2c(c1O)CCc1c(O)cccc1O2 [BAUHINOXEPIN E] | 331 (≈ 100 µg/mL) | > 66.2 | > 66.2 | > 66.2 | > 166 | > 33.1 | > 33.1 |
| COc1c(O)c(C)c(OC)c2c1CCc1c(O)cccc1O2 [BAUHINOXEPIN F] | 662 (≈ 200 µg/mL) | 29.4 | 27.4 | > 66.2 | 77.8 | > 33.1 | 6.9 |
| COc1c(C)c(O)cc2c1Oc1ccccc1C(O)C2 (configuration not stated) [BAUHINOXEPIN G] | 91.9 (≈ 25 µg/mL) | > 73.5 | > 73.5 | > 73.5 | > 184 |  |  |
| COC1=C(C)C(=O)C2=C(CCc3c(O)cccc3O2)C1=O [BAUHINOXEPIN H] | 87.4 (≈ 25 µg/mL) | 15.7 | 11.5 |  | > 175 | > 34.9 | > 34.9 |
| COC1=C(C)C(=O)C2=C(CCc3cc(O)ccc3O2)C1=O [BAUHINOXEPIN I] | 175 (≈ 50 µg/mL) | 38.8 | 41.9 | 10.5 | > 175 | > 34.9 | 10.1 |
| COC1=CC(=O)C2=C(CCc3ccccc3O2)C1=O [BAUHINOXEPIN J] | 24.4 (≈ 6.25 µg/mL) | 10.5 | 12.1 | 5.8 | > 195 |  |  |
| Cc1c(O)c(C)c2c(c1O)C(=O)C[C@@H](c1ccccc1)O2 [DEMETHOXYMATTEUCINOL] | > 704 | > 70.4 | > 70.4 | 9.5 | > 176 |  |  |
| Oc1cc(O)cc(CCc2ccccc2)c1 [DIHYDROPINOSYLVIN] | 117 (≈ 25 µg/mL) | > 93.4 | > 93.4 | > 93.4 | > 234 | > 46.7 | > 46.7 |
| Cc1c2ccncc2c(C)c2c1[nH]c1ccccc12 [ELLIPTECINE] |  | 5.3 | 6.1 |  |  |  |  |
| NNC(=O)c1ccncc1 [ISONIAZID] | 0.29 (≈ 0.0398 µg/mL) |  |  |  |  |  |  |
| NC[C@H]1O[C@H](O[C@H]2[C@H](O)[C@@H](O[C@H]3O[C@H](CO)[C@@H](O)[C@H](N)[C@H]3O)[C@H](N)C[C@@H]2N)[C@H](O)[C@@H](O)[C@@H]1O [KANAMYCIN SULFATE] | 3.43 |  |  |  |  |  |  |
